Measurements: ChEMBL document CHEMBL1671723, “Bioavailability and efficacy of levofloxacin against Francisella tularensis in the common marmoset (Callithrix jacchus)” (Antimicrob Agents Chemother, 2010)
The source made the active and inactive calls. The rule behind the calls is not given here.

What was measured:
[1] = test system: Homo sapiens; assay: AUC (0 to infinity) in human at 500 mg, po by […] analysis; type: ADME, organism-based, Plasma; set-up: dose 500 mg, time infinity, route oral; conditions: in vivo
[2] = Tmax in human at 500 mg, po QD measured on day 10 by […] analysis; type: ADME, organism-based; conditions: in vivo
[3] = test system: Callithrix jacchus; assay: AUC in common marmoset at 40 mg/kg, po BID measured on day 1 by […] analysis; type: ADME, organism-based, Plasma; set-up: dose 40 mg/kg, route oral; conditions: in vivo
Method in brief: (§1)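 Marmosets were dosed orally with 40 mg/kg levofloxacin twice daily in banana milkshake for 7 days. On day 1, group A (n=3) was bled predose and at 1, 4 and 8 h, and group B (n=3) at 0.5, 2, 6 and 12 h. Heparinised plasma was stored at −70°C and measured by LC-MS/MS-ESI (calibration 0.1–50 μg/ml). PK parameters were calculated.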

[4] = Cmax in Rhesus monkey at 15 mg/kg followed by 4 mg/kg in 12 hrs dosing interval by […] analysis; type: ADME, organism-based, Macaca mulatta; set-up: dose 15 mg/kg; conditions: in vivo
[5] = Half life in common marmoset at 40 mg/kg, po BID measured on day 1 by […] analysis; type: ADME, organism-based, Callithrix jacchus; set-up: dose 40 mg/kg, route oral; conditions: in vivo; method in brief: as §1
[6] = Half life in common marmoset at 40 mg/kg, po BID measured on day 7 by […] analysis; type: ADME, organism-based, Callithrix jacchus; set-up: dose 40 mg/kg, route oral; conditions: in vivo
Method in brief: (§2)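 Oral levofloxacin, 40 mg/kg twice daily in banana milkshake for 7 consecutive days. Day-7 sampling: predose and 1, 4 and 8 h (group A, n=3); 0.5, 2, 6 and 12 h (group B, n=3). Lithium-heparin plasma was held at −70°C and quantified by LC-MS/MS-ESI against spiked-plasma standards (0.1–50 μg/ml). PK parameters were derived.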

[7] = test system: Rhesus monkey; assay: AUC (0 to infinity) in Rhesus monkey at 15 mg/kg by […] analysis; type: ADME, organism-based, Macaca mulatta, Plasma; set-up: time infinity, dose 15 mg/kg; conditions: in vivo
[8] = test system: Francisella tularensis; assay: Antimicrobial activity against Francisella tularensis SCHU S4 infected in common marmoset assessed as survival of marmoset at 16.5 mg/kg BID for 10 days measured on day 24; type: functional, organism-based; set-up: dose 16.5 mg/kg
[9] = Tmax in Rhesus monkey at 15 mg/kg by […] analysis; type: ADME, organism-based, Macaca mulatta; set-up: dose 15 mg/kg; conditions: in vivo
[10] = Tmax in Rhesus monkey at 15 mg/kg followed by 4 mg/kg in 12 hrs dosing interval by […] analysis; type: ADME, organism-based, Macaca mulatta; conditions: in vivo
[11] = Tmax in human at 500 mg, po by […] analysis; type: ADME, organism-based; conditions: in vivo
[12] = Half life in Rhesus monkey at 15 mg/kg followed by 4 mg/kg in 12 hrs dosing interval by LS/MS/MS analysis; type: ADME, organism-based, Macaca mulatta; conditions: in vivo
[13] = test system: Callithrix jacchus; assay: AUC in common marmoset at 40 mg/kg, po measured on day 1 by […] analysis; type: ADME, organism-based, Plasma; set-up: dose 40 mg/kg, route oral; conditions: in vivo
Method in brief: (§3)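 Six marmosets (25–64 months, 310–560 g) received one oral 40 mg/kg levofloxacin dose in banana milkshake. Two groups of three were bled at 0.5, 2 and 6 h or at 1, 4 and 8 h. Lithium-heparin plasma was stored at −70°C and assayed by LC-MS/MS-ESI against a spiked-plasma calibration curve (0.1–50 μg/ml). PK parameters were derived from the pooled profile.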

[14] = Cmax in common marmoset at 40 mg/kg, po measured on day 1 by […] analysis; type: ADME, organism-based, Callithrix jacchus; set-up: dose 40 mg/kg, route oral; conditions: in vivo; method in brief: as §3
[15] = Half life in common marmoset at 40 mg/kg, po measured on day 1 by […] analysis; type: ADME, organism-based, Callithrix jacchus; set-up: dose 40 mg/kg, route oral; conditions: in vivo; method in brief: as §3
[16] = Half life in Rhesus monkey at 15 mg/kg by LS/MS/MS analysis; type: ADME, organism-based, Macaca mulatta; set-up: dose 15 mg/kg; conditions: in vivo
[17] = Cmax in human at 500 mg, po QD measured on day 10 by […] analysis; conditions: in vivo
[18] = Cmax in common marmoset at 40 mg/kg, po BID measured on day 7 by […] analysis; type: ADME, organism-based, Callithrix jacchus; set-up: dose 40 mg/kg, route oral; conditions: in vivo; method in brief: as §2
[19] = Cmax in human at 500 mg, po by […] analysis; conditions: in vivo
[20] = Cmax in common marmoset at 40 mg/kg, po BID measured on day 1 by […] analysis; type: ADME, organism-based, Callithrix jacchus; set-up: dose 40 mg/kg, route oral; conditions: in vivo; method in brief: as §1
[21] = test system: Callithrix jacchus; assay: AUC in common marmoset at 40 mg/kg, po BID measured on day 7 by […] analysis; type: ADME, organism-based, Plasma; set-up: dose 40 mg/kg, route oral; conditions: in vivo; method in brief: as §2
[22] = test system: Homo sapiens; assay: AUC (0 to infinity) in human at 500 mg, po QD measured on day 10 by […] analysis; type: ADME, organism-based, Plasma; set-up: dose 500 mg, route oral, time infinity; conditions: in vivo
[23] = Cmax in Rhesus monkey at 15 mg/kg by […] analysis; type: ADME, organism-based, Macaca mulatta; set-up: dose 15 mg/kg; conditions: in vivo
[24] = test system: Rhesus monkey; assay: AUC (0 to infinity) in Rhesus monkey at 15 mg/kg followed by 4 mg/kg in 12 hrs dosing interval by […] analysis; type: ADME, organism-based, Macaca mulatta, Plasma; set-up: dose 15 mg/kg, time infinity; conditions: in vivo
[25] = Half life in human at 500 mg, po QD measured on day 10 by LS/MS/MS analysis; type: ADME, organism-based; conditions: in vivo
[26] = Half life in human at 500 mg, po by LS/MS/MS analysis; type: ADME, organism-based; conditions: in vivo
[27] = Tmax in common marmoset at 40 mg/kg, po BID measured on day 7 by […] analysis; type: ADME, organism-based, Callithrix jacchus; set-up: dose 40 mg/kg, route oral; conditions: in vivo; method in brief: as §2

In the case of `C[C@H]1COc2c(N3CCN(C)CC3)c(F)cc3c(=O)c(C(=O)O)cn1c23.C[C@H]1COc2c(N3CCN(C)CC3)c(F)cc3c(=O)c(C(=O)O)cn1c23.O` [LEVOFLOXACIN], the AUC [1] is reported as 56.3 µg·h/mL, the Tmax [2] is reported as 1.1 h and the AUC [3] is reported as 63.6 µg/mL/h. It also gave a Cmax [4] of 5.3 µg/mL, a half-life [5] of 2.4 h and a half-life [6] of 2.3 h. The AUC [7] was 21.3 µg·h/mL, the Activity [8] was “Active” and the Tmax [9] was 1.5 h. For the same compound, the Tmax [10] was 2.2 h, the Tmax [11] was 1.5 h and the half-life [12] was 3.4 h. The AUC [13] was 112.4 µg/mL/h, the Cmax [14] was 18.8 µg/mL and the half-life [15] was 3.9 h. It also gave a half-life [16] of 2 h, a Cmax [17] of 5.7 µg/mL and a Cmax [18] of 20.9 µg/mL. It also gave a Cmax [19] of 8.5 µg/mL, a Cmax [20] of 16.5 µg/mL and an AUC [21] of 81.4 µg/mL/h. For the same compound, the AUC [22] was 47.5 µg·h/mL, the Cmax [23] was 5.1 µg/mL and the AUC [24] was 33.4 µg·h/mL. It also gave a half-life [25] of 7.6 h, a half-life [26] of 6.4 h and a Tmax [27] of 0.5 h.
